High-throughput results (PubChem)
S100A4 inh HTS – inhibitors of S100A4-myosin IIA peptide binding, primary screen, biochemical, fluorescence polarization, TAMRA-MyoIIA peptide; inhibition, % at 10.7 µM; 360,000 tested, 0.14% active;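 active = mean inhibition of at least 70% across replicates, with every replicate also reaching that level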
Target sequence (P26447 whole entry, looked up): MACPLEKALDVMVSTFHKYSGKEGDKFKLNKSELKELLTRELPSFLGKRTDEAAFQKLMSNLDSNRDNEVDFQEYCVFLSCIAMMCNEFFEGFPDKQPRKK
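Test system: S100A4 monomer protein. Medium: HEPES buffer with Ca2+, pH 7.2. Reagent: fluorescent myosin IIA peptide, 5 nM. Compound dosing: single-point compound testing. Timing: 5 min between mix addition and reading. Benchmarks: DMSO neutral and TFP positive wells.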
SIRT5 block – SIRT5 desuccinylase inhibitors, primary screen, biochemical, fluorescence imaging, single point, set 5. inhibition, % at 15 µM. AID 652115, 2013. 330,000 tested, 1.1% active. Purified SirT5, succinyl-peptide AMC, trypsin-coupled fluorescence; in the data active = inhibition above about 15%
Target sequence (Q9NXA8 whole entry, looked up): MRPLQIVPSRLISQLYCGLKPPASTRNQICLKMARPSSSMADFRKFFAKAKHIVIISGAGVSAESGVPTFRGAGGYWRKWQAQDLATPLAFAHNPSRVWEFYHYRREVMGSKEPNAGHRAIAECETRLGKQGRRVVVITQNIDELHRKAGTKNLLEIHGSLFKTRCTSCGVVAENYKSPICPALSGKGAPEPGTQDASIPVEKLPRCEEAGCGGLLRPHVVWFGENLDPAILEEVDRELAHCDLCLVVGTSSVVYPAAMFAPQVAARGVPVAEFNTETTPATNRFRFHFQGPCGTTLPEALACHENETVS
Ecoli rRNA inh – reduced GFP signal of wild-type E. coli, primary screen, bacterial rRNA inhibitor project, GFP/RFP fluorescence, OD600, single point. E. coli WT GFP vs humanized-ribosome RFP mutants, 24 h; stronger effect = lower value; DMSO median 0, no signal -100. GFP signal change (wild-type ribosome), % (concentration not given with the values). 350,000 tested, 1.6% active. AID 720706, 2013;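 active = significant combined selectivity score with lowered wild-type GFP, culture density cut under 30%, mutant RFP and density less affected; inactive = any of these conditions unmet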
E-selectin induc – E-selectin induction in HUVECs, primary screen, imaging, HUVEC, immunofluorescence imaging, single point | P16581 | normalized: neutral wells 0, TNF-alpha wells 100 | activation, % at 7.58 µM | 260,000 tested, 0.37% active | AID 686992, 2013;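 active = mean E-selectin-positive cell signal at least 10% of the positive control, reached in at least 60% of replicates, without over 20% cell loss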
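Material: HUVEC primary endothelial cells; Amount: 3,000 cells per well; Dosing: single concentration; Medium: EGM-2 growth medium on 0.1% gelatin-coated wells; Read-out basis: percent E-selectin-positive cells; Signal: immunofluorescence imaging; Control set: TNF-alpha, DMSO.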
AF4-AF9 inh – inhibitors of AF4 peptide binding to AF9, primary screen, biochemical, AlphaScreen, biotin-AF4 peptide, FLAG-AF9, single point | inhibition, % at 10 µM | AID 651704, 2012 | 350,000 tested, 0.47% active | Protein AF-9 (Homo sapiens), P42568;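 active = every replicate reaching a set inhibition limit, whatever the replicate mean, cut at about 25% in these data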;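 also: 0% = plate neutral control median and 100% = total signal loss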
ERAP1 inh – human ERAP1 aminopeptidase inhibitors, primary screen, biochemical, single point, plate reader. 340,000 tested, 0.15% active. AID 652197, 2013. Endoplasmic reticulum aminopeptidase 1 (Homo sapiens), Q9NZ08. inhibition, % at 10.7 µM. recombinant ERAP1, Leu-AMC fluorescence, 60 min;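 active = mean replicate inhibition of at least 30%, or all replicates individually reaching that 30% level; inactive = mean below 30% and not every replicate reaching it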;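 also: 0% = neutral control wells and 100% = L-leucinethiol positive control wells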
Active calls of the source: *; ? = inconclusive; · = not tested or not shown; ! = not confirmed by another sample. Most compounds without a hit are left out; they make up all but 3.4% or so of the library.

SMILES	S100A4 inh HTS	SIRT5 block	Ecoli rRNA inh	E-selectin induc	AF4-AF9 inh	ERAP1 inh
Cc1nc([N+](=O)[O-])c(Br)n1CC(=O)c1ccc(F)cc1	-1	1	-33*	0	-5	0
CCCNC(=O)C[C@H]1C[C@H]2c3cc(NC(=O)Nc4ccccc4)ccc3O[C@H]2[C@H](CO)O1	·	·	2	0	·	·
CCCC#Cc1ccc2c(c1)O[C@@H](CN(C)CC1CCOCC1)[C@@H](C)CN([C@@H](C)CO)S2(=O)=O	-4	6	4	0	6	-2
O=S(=O)(c1ccccc1)N1C[C@@H]2[C@H](c3ccccc31)[C@H](CO)N2Cc1ccccc1	?	0	-25*	0	0	2
Cc1noc(C)c1S(=O)(=O)Nc1ccc2c(c1)C(=O)N([C@H](C)CO)C[C@@H](C)[C@H](CN(C)C(=O)CCCN(C)C)OCCCC[C@@H](C)O2	·	·	2	0	·	·
COc1ccc2c3c([nH]c2c1)[C@H](CO)N(S(C)(=O)=O)CC31CCN(Cc2cccc(F)c2)CC1	·	·	-1	0	36*	·
C[C@@H]1CN([C@H](C)CO)S(=O)(=O)c2ccc(C#CC3CCCC3)cc2O[C@H]1CN(C)C(=O)Cc1ccccc1	-6	17*!	-8	2	4	-3
O=C(O)c1ccccc1C(=O)N1CCN(Cc2ccc3c(c2)OCO3)CC1	4	1	6	0	1	1
CC(=O)Nc1c(-c2ccccc2)nc2ncccn12	-10	-2	12	0	48*	7
COc1ccc(Cl)cc1C(=O)OCC(=O)c1ccc[nH]1	0	1	-16*	0	-1	0
COc1ccc2c3c(n(C)c2c1)[C@@H](CO)N(Cc1ccc(F)cc1)CC31CN(CC2CC2)C1	5	-2	5	0	6	3
CCOC(=O)c1cc2c(=O)n3ccccc3nc2n(Cc2ccco2)c1=NC(=O)c1ccccc1OC	-2	-8	-1	0	-3	36*
CO[C@@H]1CN(C)C(=O)c2ccc(NS(=O)(=O)CC(F)(F)F)cc2OC[C@H](C)N(C)C[C@H]1C	-6	5	2	0	1	5
Fc1ccc(N2CCN(C3=Nc4cccc5cccc3c45)CC2)cc1	1	2	-54	0	32*	-3
CCCN(C)C[C@@H]1Oc2ncc(-c3ccccc3F)cc2C(=O)N([C@H](C)CO)C[C@H]1C	7	10	3	0	4	-1
Cc1ccccc1S(=O)(=O)NCC[C@H]1CC[C@H](NC(=O)C2CCC2)[C@H](CO)O1	102*	4	-1	0	2	-3
COc1ccc(OC)c(-c2nnc3n2N=C(c2ccc(OC)c(OC4CCOC4)c2)CS3)c1 (centres undefined)	0	5	-28*	0	17	-2
C[C@@H]1CN([C@@H](C)CO)C(=O)c2cc(NS(C)(=O)=O)ccc2O[C@@H](C)CCCCO[C@H]1CN(C)S(=O)(=O)c1cccs1	2	-1	-4	0	-4	-4
O=C(C[C@H]1CC[C@H]2[C@@H](COC[C@@H](O)CN2CC2CC2)O1)NCc1ccc(Cl)cc1	0	0	-1	0	-1	-2
Clc1ccc(Cl)c(OCCN2CCCC2)c1	-5	16*	4	·	2	-1
C[C@H]1CCCCO[C@@H](CN(C)C(=O)CCCN(C)C)[C@@H](C)CN([C@@H](C)CO)C(=O)c2cc(NC(=O)c3ccncc3)ccc2O1	-7	4	2	0	-18	-2
CCC(=O)N1CC2(C1)CN(C(=O)NC1CCCC1)[C@@H](CO)c1c2c2ccc(OC)cc2n1C	·	·	0	·	·	·
CN(Cc1ccccc1)C(=O)c1[nH]cnc1C(=O)NCc1ccc(CNC(=O)OC(C)(C)C)cc1	43	·	-12	-1	·	0
COc1ccccc1NC(=O)Nc1ccc(-n2ccc(C(F)(F)F)n2)cc1	-5	-5	-16	·	1	-1
O=C(Nc1ccc2c(c1)[C@@H]1C[C@@H](CC(=O)N3CCCCC3)O[C@@H](CO)[C@@H]1O2)C1CCOCC1	0	0	2	1	-4	1
SMILES	S100A4 inh HTS	SIRT5 block	Ecoli rRNA inh	E-selectin induc	AF4-AF9 inh	ERAP1 inh
C[C@@H]1CN([C@@H](C)CO)C(=O)Cc2cc(NC(=O)Cn3cnnn3)ccc2O[C@@H]1CN(C)S(=O)(=O)c1ccc(F)cc1	0	2	1	1	1	1
C[C@H]1CN([C@@H](C)CO)C(=O)Cc2cc(NS(=O)(=O)c3ccccc3)ccc2O[C@H]1CN(C)Cc1ccc(C(F)(F)F)cc1	-4	-2	2	42*	-11	-3
C[C@@H]1CN([C@@H](C)CO)S(=O)(=O)c2ccc(-c3cccc(F)c3)cc2O[C@@H]1CN(C)S(=O)(=O)c1ccc(F)cc1	9	17*	2	0	-3	1
C[C@@H]1CN([C@H](C)CO)C(=O)c2cc(NC(=O)CCC(F)(F)F)ccc2O[C@@H]1CN(C)Cc1ccc2c(c1)OCO2	-6	0	3	0	0	1
CCOc1ccc([C@@H]2CC=C(C(=O)O)CN2S(=O)(=O)c2ccc(C)cc2)cc1	5	1	-26*	0	1	3
C[C@@H]1CN([C@H](C)CO)C(=O)c2cc(N(C)C)ccc2O[C@@H](C)CCCCO[C@H]1CN(C)S(=O)(=O)c1cn(C)cn1	-30	-6	3	0	1	1
COc1cccc2c1C(=O)c1c(O)c3c(c(O)c1C2=O)C[C@@](O)(C(=O)CO)C[C@@H]3O[C@H]1C[C@H](N)[C@H](O)[C@H](C)O1	178*	-2	·	58*	19	7
Cc1ccc(OCC(=O)NNC(=O)[C@@H]2CCCC[C@@H]2C(=O)O)c(Br)c1	0	-3	3	1	-2	-2
O=C(NC1CCCCCC1)c1cc(S(=O)(=O)N2CCOCC2)ccc1F	0	1	5	·	-3	-1
O=C(C[C@H]1CC[C@H]2NC[C@H](O)COC[C@@H]2O1)NCCN1CCCC1	17	-4	1	0	2	2
CCCc1cc(=O)oc2c3c(cc(OCC(=O)NCC4CCC(C(=O)O)CC4)c12)OC(C)(C)CC3 (centres undefined)	-5	-78	-39*	·	1	4
CC(C)N(CCc1ccncc1)C(=S)Nc1cccc(Cl)c1	-3	-3	-17*	·	-8	1
O=C(COc1ccc(Br)cc1)NCc1ccccn1	2	-2	6	·	-2	0
CC(C)N(C(=O)COC(=O)c1cncc(Br)c1)C(C)C	-6	2	25	0	-1	-2
COc1ccc(NC(=S)Nc2ncccc2C)c(OC)c1	0	0	-31*	·	-21	-1
C[C@@H]1CN([C@H](C)CO)C(=O)c2cccc(NC(=O)CCCCCC(=O)Nc3ccccc3N)c2O[C@H]1CN(C)Cc1ccc(-c2ccccc2)cc1	-5	17*	4	0	0	0
C[C@@H](NC(=O)C[C@@H]1CC[C@H](NC(=O)C2CCC2)[C@H](CO)O1)c1ccccc1	107*	7	0	0	1	-1
